Assay results published in ChEMBL document CHEMBL1671867, “Novel polymyxin derivatives carrying only three positive charges are effective antibacterial agents” (Antimicrob Agents Chemother, 2008).
≈ marks a conversion by molar mass, not a printed value. Each block holds one molecule with its values, some of them ahead of it. Bridge positions count the residues as written; N and C are the ends. Square brackets hold non-standard residues; d marks the D form. Peptide text beside a SMILES is read from it. * marks the point of attachment. Octanoyl = CCCCCCCC(=O)*; Dab = NCC[C@H](N)C(=O)O; Abu = CC[C@H](N)C(=O)O

What was measured:
[1] = system: Escherichia coli; test: Antibacterial activity against Escherichia coli IH3080 assessed as reduction in bacterial count at 2 ug/ml using 2 day old compound stock solution; assay type: functional; parameters: scale not given: the % may be the effect or the level left
[2] = system: Escherichia coli; test: Antibacterial activity against Escherichia coli IH3080 by Etest method in presence of 4 ug/ml NAB7064; assay type: functional
[3] = system: Klebsiella pneumoniae; test: Ratio of the MIC for Klebsiella pneumoniae ATCC 13883 in the absence of NAB7061 to MIC for Klebsiella pneumoniae ATCC 13883 in the presence of 4 ug/ml of NAB7061; assay type: functional
[4] = system: Klebsiella pneumoniae; test: Antibacterial activity against Klebsiella pneumoniae ATCC 13883 by Etest method in presence of 2 ug/ml NAB7061; assay type: functional
Summary of the method: (§1)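 MICs of the antibiotic taken from E-strips on Mueller-Hinton agar, run both with and without peptide. […] Inoculum was prepared per the strip manufacturer, matching CLSI M2-A9.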

[5] = system: Escherichia coli; test: Antibacterial activity against Escherichia coli IH3080 by Etest method; assay type: functional
Summary of the method: (§2)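 E-strip MIC on Mueller-Hinton agar without added peptide; inoculum per manufacturer, matching CLSI M2-A9.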

[6] = system: Escherichia coli; test: Antibacterial activity against Escherichia coli ATCC […] by Etest method in presence of 4 ug/ml NAB7064; assay type: functional
[7] = system: Escherichia coli; test: Ratio of the MIC for Escherichia coli IH3080 in the absence of NAB7061 to MIC for Escherichia coli IH3080 in the presence of 4 ug/ml of NAB7061; assay type: functional
[8] = system: Enterobacter cloacae; test: Ratio of the MIC for Enterobacter cloacae ATCC 23355 in the absence of NAB7061 to MIC for Enterobacter cloacae ATCC 23355 […] in the presence of 4 ug/ml of NAB7061; assay type: functional
[9] = system: Klebsiella pneumoniae; test: Antibacterial activity against Klebsiella pneumoniae ATCC 13883 by Etest method in presence of 1 ug/ml NAB7061; assay type: functional; summary of the method: as §1
[10] = system: Escherichia coli; test: Antibacterial activity against Escherichia coli IH3080 by Etest method in presence of NAB7061; assay type: functional
[11] = system: Klebsiella pneumoniae; test: Antibacterial activity against Klebsiella pneumoniae ATCC 13883 by Etest method in presence of NAB7061; assay type: functional; summary of the method: as §1
[12] = system: Enterobacter cloacae; test: Antibacterial activity against Enterobacter cloacae ATCC 23355 […] by Etest method in presence of 1 ug/ml NAB7061; assay type: functional
[13] = system: Escherichia coli; test: Ratio of the MIC for Escherichia coli ATCC 25992 in the absence of NAB7061 to MIC for Escherichia coli ATCC 25992 in the presence of 4 ug/ml of NAB7061; assay type: functional
[14] = system: Escherichia coli; test: Antibacterial activity against Escherichia coli ATCC […] by Etest method in presence of NAB7061; assay type: functional
[15] = system: Escherichia coli; test: Antibacterial activity against Escherichia coli ATCC 25992 by Etest method; assay type: functional; summary of the method: as §2
[16] = system: Escherichia coli; test: Antibacterial activity against Escherichia coli ATCC […] by Etest method in presence of 1 ug/ml NAB7061; assay type: functional
[17] = system: Escherichia coli; test: Antibacterial activity against Escherichia coli IH3080 by Etest method in presence of 1 ug/ml NAB7061; assay type: functional
[18] = system: Enterobacter cloacae; test: Antibacterial activity against Enterobacter cloacae ATCC 23355 by Etest method; assay type: functional; summary of the method: as §2
[19] = system: Klebsiella pneumoniae; test: Antibacterial activity against Klebsiella pneumoniae ATCC 13883 by Etest method; assay type: functional; summary of the method: as §1
[20] = system: Enterobacter cloacae; test: Antibacterial activity against Enterobacter cloacae ATCC 23355 […] by Etest method in presence of 4 ug/ml NAB7064; assay type: functional
[21] = system: Escherichia coli; test: Antibacterial activity against Escherichia coli ATCC […] by Etest method in presence of 2 ug/ml NAB7062; assay type: functional
[22] = system: Enterobacter cloacae; test: Antibacterial activity against Enterobacter cloacae ATCC 23355 […] by Etest method in presence of 2 ug/ml NAB7062; assay type: functional
[23] = system: Klebsiella pneumoniae; test: Antibacterial activity against Klebsiella pneumoniae ATCC 13883 by Etest method in presence of 4 ug/ml NAB7061; assay type: functional; summary of the method: as §1
[24] = system: Escherichia coli; test: Antibacterial activity against Escherichia coli IH3080 by Etest method in presence of 2 ug/ml NAB7062; assay type: functional
[25] = system: Enterobacter cloacae; test: Antibacterial activity against Enterobacter cloacae ATCC 23355 […] by Etest method in presence of NAB7061; assay type: functional
[26] = system: V79; test: Cytotoxicity against chinese hamster V79 cells at […] to 128 ug/ml after 24 hrs; assay type: cell-based, Cricetulus griseus; details: v79, 24 h
[27] = Inhibition of [3H]gentamicin binding to brush border membrane of renal cortex
Summary of the method: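 Brush border membrane vesicles prepared from male albino rat renal cortex by Mg2+-EGTA precipitation. Incubated with 20 μM [3H]gentamicin in 10 mM HEPES pH 7.5 with 300 mM mannitol, with or without compound, 60 min at 4°C. Then filtered, washed, and bound radioactivity counted by scintillation. IC50 fitted with the Hill equation.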

Compound: CCCCCCCC(=O)N[C@H](C(=O)N[C@H](CO)C(=O)N[C@H]1CCNC(=O)[C@H]([C@@H](C)O)NC(=O)[C@H](CCN)NC(=O)[C@H](CCN)NC(=O)[C@H](CC(C)C)NC(=O)[C@@H](Cc2ccccc2)NC(=O)[C@H](CCN)NC1=O)[C@@H](C)O.CS(=O)(=O)[O-].[Na+]
Activity [1]: 90%

MIC [2]: 1.5 µg/mL | MIC [4]: 12 µg/mL | MIC [5]: 128 µg/mL (≈ 256 µM) | MIC [6]: 1.5 µg/mL | MIC [9]: 24 µg/mL | MIC [10]: 0.146 µg/mL | MIC [11]: ≤ 0.167 µg/mL | MIC [12]: 24 µg/mL | MIC [15]: 256 µg/mL (≈ 511 µM) | MIC [16]: 16 µg/mL | MIC [17]: 16 µg/mL | MIC [18]: 48 µg/mL (≈ 95.9 µM) | MIC [19]: 64 µg/mL (≈ 128 µM) | MIC [20]: 0.19 µg/mL | MIC [21]: 4 µg/mL | MIC [22]: 8 µg/mL | MIC [23]: 2 µg/mL | MIC [24]: 12 µg/mL | MIC [25]: 0.293 µg/mL
Compound: C/C(=C\C(=O)OCCCCCCCCC(=O)O)C[C@@H]1OC[C@H](C[C@@H]2O[C@H]2[C@@H](C)[C@H](C)O)[C@@H](O)[C@H]1O [MUPIROCIN]
Ratio [3]: 24 | Ratio [7]: 64 | Ratio [8]: 250 | Ratio [13]: 64 | fractional inhibitory concentration index (FICI) [14]: 0.127

IC50 [27]: 187 µM
Compound: CCCCCCCC(=O)N[C@H](C(=O)N[C@@H](CC)C(=O)N[C@H]1CCNC(=O)[C@H]([C@@H](C)O)NC(=O)[C@H](CCN)NC(=O)[C@H](CCN)NC(=O)[C@H](CC(C)C)NC(=O)[C@@H](Cc2ccccc2)NC(=O)[C@H](CCN)NC1=O)[C@@H](C)O (Octanoyl-T[Abu][Dab][Dab][dF]L[Dab][Dab]T; lactam 3-C)
Activity [26]: Non-toxic
